Experimental findings from ChEMBL document CHEMBL5346918, “Design, synthesis and biological evaluation of Nucleosidic CD99 inhibitors that selectively reduce Ewing sarcoma viability” (Eur J Med Chem, 2023) are described below.

What all share (format): functional
Experiment [1] is described as follows: Cytotoxicity against human A4573 cells assessed as reduction in cell viability incubated for 48 hrs by CellTiter-Blue reagent based […] assay. As to conditions: A4573, 48 h. In short, it runs like this: (§1)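 Cells seeded and grown to 60–80% confluency (usually 18–24 h), then treated 48 h with a range of concentrations prepared in each line's medium. CellTiter-Blue reagent added at the end of treatment and incubated 3–5 h at 37 °C, 5% CO₂. Fluorescence read at 560 nm excitation and 590 nm emission. IC50 from nonlinear regression, log(inhibitor) vs. normalized response.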
On the technique in general: The colour change of resazurin is a common sign of viable cells or microbes.

A further experiment relates to TC-32. The experiment in a line: Cytotoxicity against human TC-32 cells assessed as reduction in cell viability incubated for 48 hrs by CellTiter-Blue reagent based […] assay. As to conditions: TC-32, 48 h. In short, it runs like this:
as §1

A short description of experiment [2]: Cytotoxicity against human TC71 cells assessed as reduction in cell viability incubated for 48 hrs by CellTiter-Blue reagent based […] assay. As to conditions: TC-71, 48 h. In short, it runs like this:
as §1

Another experiment concerns SAOS-2. The experiment in a line: Cytotoxicity against human SAOS-2 cells assessed as reduction in cell viability incubated for 48 hrs by CellTiter-Blue reagent based […] assay. As to conditions: SAOS-2, 48 h. In short, it runs like this:
as §1

The test system of another experiment is U2OS. The experiment in a line: Cytotoxicity against human U2OS cells assessed as reduction in cell viability incubated for 48 hrs by CellTiter-Blue reagent based […] assay. In short, it runs like this:
as §1

`Nc1ncnc2c1ncn2[C@H]1C[C@H](O)[C@@H](CN2CCOCC2)O1`: the IC50 (in experiment [1]; in the experiment on TC-32; in experiment [2]; in the experiment with SAOS-2; in the experiment with U2OS) was no less than 50 µM each time.
For `CS(=O)(=O)C[C@H]1O[C@@H](n2cnc3c(N)nc(Cl)nc32)[C@@H](F)[C@@H]1O`, the IC50 – broadly, the midpoint of a concentration-inhibition curve – was no less than 50 µM in experiment [1]; no less than 50 µM in the experiment on TC-32; 31.4 µM in experiment [2]; no less than 50 µM in the experiment with SAOS-2; no less than 50 µM with U2OS.
Consider `Nc1nc(-c2cccnc2)nc2c1ncn2[C@H]1C[C@H](O)[C@@H](CO)O1`, for which the IC50 in experiment [1] came out at 54.4 µM; in the experiment with TC-32, 52.2 µM; in experiment [2] it was 29.3 µM; with SAOS-2 it was 110 µM; in the experiment on U2OS, 162 µM.
For the molecule `Nc1nc(-c2ccsc2)nc2c1ncn2[C@@H]1O[C@H](CO)[C@@H](O)[C@@H]1F`, the IC50 (in experiment [1]; in the experiment with TC-32; in experiment [2]; in the experiment on SAOS-2; with U2OS) was no less than 50 µM each time.
Consider `Nc1ncnc2c1ncn2[C@@H]1O[C@H](CN2CCOCC2)[C@@H](O)[C@@H]1F`, for which the half-inhibitory concentration (IC50) (in experiment [1]; in the experiment with TC-32; in experiment [2]; in the experiment on SAOS-2; in the experiment on U2OS) was no less than 50 µM each time.
Take `Nc1nc(N2CCOCC2)nc2c1ncn2[C@@H]1O[C@H](CN2CCOCC2)[C@@H](O)[C@@H]1F`: the half-maximal inhibitory concentration (IC50) (in the experiment with TC-32; in experiment [2]; with SAOS-2; in the experiment with U2OS) was no less than 100 µM throughout.
On to `Nc1ncnc2c1ncn2[C@H]1C[C@H](O)[C@@H](C(=O)O)O1`, for which the IC50 (in experiment [1]; in the experiment on TC-32; in experiment [2]; with SAOS-2; with U2OS) was no less than 50 µM throughout.
On to `CSC[C@H]1O[C@@H](n2cnc3c(N)nc(SC)nc32)[C@@H](F)[C@@H]1O`, for which the IC50 (in experiment [1]; in the experiment on TC-32; in experiment [2]; in the experiment on SAOS-2; with U2OS) was no less than 50 µM in each case.
For `Nc1ncnc2c1ncn2[C@@H]1C[C@@H](O)[C@H](C(=O)O)O1`, the IC50 (in experiment [1]; in the experiment on TC-32; in experiment [2]; in the experiment with SAOS-2; in the experiment on U2OS) was no less than 50 µM each time.
Consider `Nc1nc(-c2ccoc2)nc2c1ncn2[C@H]1C[C@H](O)[C@@H](CO)O1`, for which the IC50 in experiment [1] worked out at 77.5 µM; in the experiment with TC-32, 55 µM; in experiment [2], 67.8 µM; in the experiment on SAOS-2, 172 µM; in the experiment on U2OS it was 199 µM.
Regarding `Nc1nc(-c2ccsc2)nc2c1ncn2[C@H]1C[C@H](O)[C@@H](CO)O1`, the IC50 (in experiment [1]; in the experiment with TC-32; in experiment [2]; in the experiment with SAOS-2; in the experiment with U2OS) was no less than 50 µM in each case.
Regarding `Nc1ncnc2c1ncn2[C@@H]1O[C@H](C(=O)O)[C@@H](O)[C@@H]1F`, the IC50 (in experiment [1]; in the experiment with TC-32; in experiment [2]; with SAOS-2; in the experiment on U2OS) was no less than 50 µM each time.
Consider `Nc1nc(Cl)nc2c1ncn2[C@H]1C[C@H](O)[C@@H](COc2cc(C(=O)O)cc(C(=O)O)c2)O1`, for which the IC50 (in the experiment on TC-32; in experiment [2]; with SAOS-2; with U2OS) was no less than 100 µM each time.
As to `Nc1nc(Cl)nc2c1ncn2[C@H]1C[C@H](O)[C@@H](CO)O1` [CLADRIBINE], the IC50 is 1.49 µM in experiment [1]; 2.92 µM in the experiment on TC-32; 1.1 µM in experiment [2]; no less than 50 µM with SAOS-2; no less than 50 µM with U2OS.
`Nc1nc(Cl)nc2c1ncn2[C@@H]1O[C@H](CN2CCOCC2)[C@@H](O)[C@@H]1F`: the IC50 (in the experiment with TC-32; in experiment [2]; with SAOS-2; in the experiment on U2OS) was no less than 100 µM throughout.
With `Nc1nc(-c2ccncc2)nc2c1ncn2[C@@H]1O[C@H](CO)[C@@H](O)[C@@H]1F`, the half-inhibitory concentration (IC50) (in experiment [1]; in the experiment with TC-32; in experiment [2]; in the experiment with SAOS-2; in the experiment with U2OS) was no less than 50 µM each time.
In the case of `Nc1nc(-c2ccncc2)nc2c1ncn2[C@H]1C[C@H](O)[C@@H](CO)O1`, the IC50 (in experiment [1]; in the experiment on TC-32; in experiment [2]; in the experiment on SAOS-2; in the experiment with U2OS) was no less than 50 µM throughout.
Turning to `CS(=O)(=O)C[C@H]1O[C@@H](n2cnc3c(N)nc(Cl)nc32)C[C@@H]1O`, the IC50 in experiment [1] is no less than 50 µM; in the experiment on TC-32, no less than 50 µM; in experiment [2], 36 µM; with SAOS-2, no less than 50 µM; with U2OS, no less than 50 µM.
Regarding `Nc1ncnc2c1ncn2[C@@H]1O[C@H](CN2CCOCC2)[C@@H](O)[C@H]1F`, the IC50 (in experiment [1]; in the experiment with TC-32; in experiment [2]; in the experiment with SAOS-2; in the experiment on U2OS) was no less than 50 µM in each case.
For `Nc1nc(Cl)nc2c1ncn2[C@@H]1O[C@H](COc2cc(C(=O)O)cc(C(=O)O)c2)[C@@H](O)[C@@H]1F`, the IC50 with TC-32 was no less than 100 µM; in experiment [2] it was 96.7 µM; with SAOS-2 it was 86.5 µM; with U2OS, no less than 100 µM.
For `C=C1O[C@@H](n2cnc3c(N)nc(N4CCOCC4)nc32)[C@@H](F)[C@@H]1O`, the IC50 with TC-32 is 98 µM; in experiment [2], no less than 100 µM; in the experiment on SAOS-2, 97.3 µM; in the experiment with U2OS it was 67 µM.
Take `Nc1ncnc2c1ncn2[C@@H]1C[C@@H](O)[C@H](CN2CCOCC2)O1`: the IC50 (in experiment [1]; in the experiment on TC-32; in experiment [2]; in the experiment on SAOS-2; in the experiment with U2OS) was no less than 50 µM throughout.
For `Nc1ncnc2c1ncn2[C@@H]1O[C@H](C(=O)O)[C@@H](O)[C@H]1F`, the IC50 (in experiment [1]; in the experiment on TC-32; in experiment [2]; in the experiment with SAOS-2; in the experiment on U2OS) was no less than 50 µM in each case.
Consider `Nc1nc(-c2ccoc2)nc2c1ncn2[C@@H]1O[C@H](CO)[C@@H](O)[C@@H]1F`, for which the IC50 (in experiment [1]; in the experiment with TC-32; in experiment [2]; with SAOS-2; in the experiment on U2OS) was no less than 50 µM each time.
On to `Nc1nc(Cl)nc2c1ncn2[C@H]1C[C@H](O)[C@@H](CN2CCOCC2)O1`, for which the IC50 with TC-32 is no less than 100 µM; in experiment [2], no less than 100 µM; in the experiment with SAOS-2 it was 97.3 µM; in the experiment with U2OS, no less than 100 µM.
